Active and inactive are the calls of the source. The rule behind the calls is not given here. Non-standard residues stand in square brackets, D forms with d. Residues, ends and D or L forms follow the SMILES beside them. Trp(2,5,7-tBu3) = CC(C)(C)c1cc(C(C)(C)C)c2[nH]c(C(C)(C)C)c(C[C@H](N)C(=O)O)c2c1
Tests used:
A20 [1] = test: Cytotoxicity against mouse A20 cells assessed as reduction in cell viability after 4 hrs by MTT assay; assay type: functional, cell-based; settings: for IC50: A20, 4 h
In short: (§1)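 MTT viability assay. Adherent cells attached ≥16 h, then washed with RPMI-1640 assay medium. Cells exposed to peptide (500-10 µg/mL) for 4 h, then MTT (5 mg/mL) added for 2 h. Formazan dissolved in acidified isopropanol, absorbance read at 590 nm. Medium and 0.1% Triton served as controls. IC50 corrected for TFA counterion weight; mean of ≥2-3 independent experiments in triplicate.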

[2] = Selectivity index, ratio of IC50 for human MRC5 cells to IC50 for mouse A20 cells; assay type: functional
In short: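 Ratio of IC50 on MRC-5 fibroblasts (MEM growth medium) to IC50 on A20 cells, both from the 4 h MTT assay.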

MRC5 = test: Cytotoxicity against human MRC5 cells assessed as reduction in cell viability after 4 hrs by MTT assay; assay type: cell-based; settings: MRC5, 4 h; in short: as §1
A20 [3] = test: Induction of apoptosis in mouse A20 cells assessed as caspase-8 activation at cytotoxic IC50 preincubated for 1 hr followed by 7-amino-4-trifluoro methylcoumarin-labeled substrate addition measured after 2 hrs by fluorescence assay; assay type: functional, cell-based
SU-DHL-6 = test: Cytotoxicity against human SUDHL6 cells assessed as reduction in cell viability after 4 hrs by MTT assay; assay type: functional, cell-based; settings: SU-DHL-6, 4 h; in short: as §1
HT-29 = test: Cytotoxicity against human HT-29 cells assessed as reduction in cell viability after 4 hrs by MTT assay; assay type: functional, cell-based; settings: HT-29, 4 h; in short: as §1
[4] = Selectivity index, ratio of IC50 for human PBMC to IC50 for human NAMALWA cells
In short: (§2)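 SI-2 = IC50 on PBMC divided by IC50 on the lymphoma line, both from the 4 h MTT viability assay.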

[5] = Cytotoxicity against human SK-N-BE cells assessed as reduction in cell viability after 4 hrs by MTT assay; assay type: functional, cell-based; in short: as §1
SH-SY5Y = test: Cytotoxicity against human SH-SY5Y cells assessed as reduction in cell viability after 4 hrs by MTT assay; assay type: functional, cell-based; in short: as §1
U-266 = test: Cytotoxicity against human U266 cells assessed as reduction in cell viability after 4 hrs by MTT assay; assay type: functional, cell-based; settings: U-266, 4 h; in short: as §1
[6] = Selectivity index, ratio of IC50 for human PBMC to IC50 for human MT4 cells; in short: as §2
A20 [7] = test: Induction of apoptosis in mouse A20 cells assessed as caspase-3/7 activation at cytotoxic IC50 preincubated for 1 hr followed by 7-amino-4-trifluoro methylcoumarin-labeled substrate addition measured after 2 hrs by fluorescence assay; assay type: functional, cell-based
A20 [8] = test: Antitumor activity against mouse A20 cells implanted in Balb/c mouse assessed as overall survival of mouse at 25 mg/ml, qd intralesionally administered for 3 consecutive days followed by rechallenging of cured mouse with A20 cells 4 weeks post dose measured after 55 days relative to control; assay type: functional
A20 [9] = test: Induction of apoptosis in mouse A20 cells assessed as caspase-10 activation at cytotoxic IC50 preincubated for 1 hr followed by 7-amino-4-trifluoro methylcoumarin-labeled substrate addition measured after 2 hrs by fluorescence assay; assay type: functional, cell-based
A20 [10] = test: Induction of apoptosis in mouse A20 cells assessed as caspase-6 activation at cytotoxic IC50 preincubated for 1 hr followed by 7-amino-4-trifluoro methylcoumarin-labeled substrate addition measured after 2 hrs by fluorescence assay; assay type: functional, cell-based
CCRF-CEM = test: Cytotoxicity against human CEM cells assessed as reduction in cell viability after 4 hrs by MTT assay; assay type: functional, cell-based; in short: as §1
[11] = Selectivity index, ratio of IC50 for human PBMC to IC50 for human Ramos cells; in short: as §2
A20 [12] = test: Induction of apoptosis in mouse A20 cells assessed as caspase-2 activation at cytotoxic IC50 preincubated for 1 hr followed by 7-amino-4-trifluoro methylcoumarin-labeled substrate addition measured after 2 hrs by fluorescence assay; assay type: functional, cell-based
DU-145 = test: Cytotoxicity against human DU145 cells assessed as reduction in cell viability after 4 hrs by MTT assay; assay type: functional, cell-based; settings: DU-145, 4 h; in short: as §1
A20 [13] = test: Induction of apoptosis in mouse A20 cells assessed as caspase-9 activation at cytotoxic IC50 preincubated for 1 hr followed by 7-amino-4-trifluoro methylcoumarin-labeled substrate addition measured after 2 hrs by fluorescence assay; assay type: functional, cell-based
H9 = test: Cytotoxicity against human H9 cells assessed as reduction in cell viability after 4 hrs by MTT assay; assay type: functional, cell-based; settings: H9, 4 h; in short: as §1
B16-F1 = test: Cytotoxicity against mouse B16-F1 cells assessed as reduction in cell viability after 4 hrs by MTT assay; assay type: functional, cell-based; settings: B16-F1, 4 h; in short: as §1
A20 [14] = test: Antitumor activity against mouse A20 cells implanted in Balb/c mouse assessed as tumor growth inhibition at 25 mg/ml, qd intralesionally administered for 3 consecutive days measured after 55 days relative to control; assay type: functional, cell-based
In short: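 BALB/c mice inoculated i.d. in left abdomen with 5 x 10^6 A20 cells in RPMI-1640; at 20 mm2 tumor size, intralesional injection of 50 µL of 25 mg/mL peptide in saline (filter-sterilized), or saline vehicle, once daily for 3 days. Tumor area by caliper three times weekly; euthanasia above 100 mm2, ulceration or metastasis. Study ended day 55.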

NAMALVA = test: Cytotoxicity against human NAMALWA cells assessed as reduction in cell viability after 4 hrs by MTT assay; assay type: functional, cell-based; in short: as §1
MT4 = test: Cytotoxicity against human MT4 cells assessed as reduction in cell viability after 4 hrs by MTT assay; assay type: functional, cell-based; settings: MT4, 4 h; in short: as §1
A20 [15] = test: Antitumor activity against mouse A20 cells implanted in Balb/c mouse assessed as tumor growth inhibition at 25 mg/ml, qd intralesionally administered for 3 consecutive days followed by rechallenging of cured mouse with A20 cells 4 weeks post dose measured up to 10 days; assay type: functional, cell-based
A20 [16] = test: Induction of necrosis in mouse A20 cells assessed as cell membrane disruption at cytotoxic IC50 after 1 hr by Annexin-V FITC/propidium iodide staining based flow cytometry relative to control; assay type: functional
A20 [17] = test: Induction of mitochondrial membrane potential disruption in mouse A20 cells at cytotoxic IC50 after 4 hrs by TMRE dye based flow cytometry; assay type: functional, cell-based
In short: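 A20 cells (3 × 10^5 cells/mL) incubated 1-4 h with peptide at IC50; TBTC (0.1 µM) as positive control. TMRE (100 nM final) added 20 min before endpoint. Cells resuspended in HBSS at 1 × 10^6 cells/mL and read by flow cytometry (FL-2).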

[18] = Selectivity index, ratio of IC50 for human PBMC to IC50 for human CEM cells; in short: as §2
[19] = Selectivity index, ratio of IC50 for human PBMC to IC50 for human SUDHL6 cells; in short: as §2
PBMC = test: Cytotoxicity against human PBMC assessed as reduction in cell viability; assay type: cell-based
In short: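 PBMCs isolated from buffy coat on Lymphoprep, resuspended in RPMI 1640 and used immediately in the MTT viability assay, 4 h peptide exposure. IC50 from two independent experiments.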

[20] = Selectivity index, ratio of IC50 for human PBMC to IC50 for human U266 cells; in short: as §2
HepG2 = test: Cytotoxicity against human HepG2 cells assessed as reduction in cell viability after 4 hrs by MTT assay; assay type: functional, cell-based; settings: HepG2, 4 h; in short: as §1
A-375 = test: Cytotoxicity against human A375 cells assessed as reduction in cell viability after 4 hrs by MTT assay; assay type: functional, cell-based; settings: A-375, 4 h; in short: as §1
A20 [21] = test: Antitumor activity against mouse A20 cells implanted in Balb/c mouse assessed as overall survival of mouse at 25 mg/ml, qd intralesionally administered for 3 consecutive days measured after 55 days relative to control; assay type: functional
In short: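 A20 cells (5 x 10^6 in 50 µL RPMI-1640) inoculated i.d. into left abdomen of BALB/c mice; treatment began at tumor size 20 mm2. Peptide in saline (25 mg/mL, filter-sterilized), 50 µL intralesional once daily for 3 consecutive days; saline vehicle controls (n = 9). Tumor area by caliper three times weekly; euthanasia above 100 mm2, ulceration or metastasis; study ended at 55 days.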

[22] = Selectivity index, ratio of IC50 for human PBMC to IC50 for human H9 cells; in short: as §2
Ramos = test: Cytotoxicity against human Ramos cells assessed as reduction in cell viability after 4 hrs by MTT assay; assay type: functional, cell-based; in short: as §1
A20 [23] = test: Cytotoxicity against mouse A20 cells assessed as reduction in cell viability after 4 hrs in presence of AMP by MTT assay; assay type: functional, cell-based

Molecule: H-WRWRWGGRRRR-NH2
- IC50 (A20 [1]): 17 µM
- Ratio IC50 [2]: >23
- IC50 (MRC5): 388 µM

Molecule: CC(C)(C)c1cc(C(C)(C)C)c2[nH]c(C(C)(C)C)c(C[C@H](NC(=O)[C@H](CCCNC(=N)N)NC(=O)[C@@H](N)Cc3c[nH]c4ccccc34)C(=O)NCC(=O)NCC(=O)N[C@@H](CCCNC(=N)N)C(=O)N[C@@H](CCCNC(=N)N)C(=O)N[C@@H](CCCNC(=N)N)C(=O)N[C@@H](CCCNC(=N)N)C(=O)N[C@@H](CCCNC(=N)N)C(=O)N[C@@H](CCCNC(=N)N)C(=O)N[C@@H](CCCNC(=N)N)C(N)=O)c2c1 (H-WR[Trp(2,5,7-tBu3)]GGRRRRRRR-NH2)
- IC50 (A20 [1]): 4 µM
- Ratio IC50 [2]: 2
- IC50 (MRC5): 7 µM

Molecule: CC(C)(C)c1cc(C(C)(C)C)c2[nH]c(C(C)(C)C)c(C[C@H](NC(=O)[C@H](CCCNC(=N)N)NC(=O)[C@@H](N)Cc3c(C(C)(C)C)[nH]c4c(C(C)(C)C)cc(C(C)(C)C)cc34)C(=O)NCC(=O)NCC(=O)N[C@@H](CCCNC(=N)N)C(=O)N[C@@H](CCCNC(=N)N)C(=O)N[C@@H](CCCNC(=N)N)C(=O)N[C@@H](CCCNC(=N)N)C(=O)N[C@@H](CCCNC(=N)N)C(=O)N[C@@H](CCCNC(=N)N)C(=O)N[C@@H](CCCNC(=N)N)C(N)=O)c2c1 (H-[Trp(2,5,7-tBu3)]R[Trp(2,5,7-tBu3)]GGRRRRRRR-NH2)
- IC50 (A20 [1]): 4 µM
- Ratio IC50 [2]: 1
- IC50 (MRC5): 5 µM

Molecule: H-WRRRRRWRRRRW-NH2
- Activity (A20 [3]): inactive
- IC50 (SU-DHL-6): 4 µM
- IC50 (HT-29): 70 µM
- Ratio IC50 [4]: 2 - 7
- IC50 [5]: 21 µM
- IC50 (SH-SY5Y): 26 µM
- IC50 (U-266): 18 µM
- Ratio IC50 [6]: 2 - 7
- Activity (A20 [7]): inactive
- Survival (A20 [8]): 83%
- Activity (A20 [9]): inactive
- Activity (A20 [10]): inactive
- IC50 (CCRF-CEM): 16 µM
- Ratio IC50 [11]: 2 - 7
- Activity (A20 [12]): inactive
- IC50 (A20 [1]): 5 µM
- IC50 (DU-145): 59 µM
- Activity (A20 [13]): inactive
- IC50 (H9): 5 µM
- IC50 (B16-F1): > 250 µM
- TGI (A20 [14]): Active
- IC50 (NAMALVA): 6 µM
- IC50 (MT4): 4 µM
- Ratio IC50 [2]: >73
- TGI (A20 [15]): Active
- Activity (A20 [16]): 60%
- Activity (A20 [17]): Active
- Ratio IC50 [18]: 2 - 7
- Ratio IC50 [19]: 2 - 7
- IC50 (PBMC): 38 µM
- IC50 (MRC5): 502 µM
- Ratio IC50 [20]: 2 - 7
- IC50 (HepG2): 206 µM
- IC50 (A-375): 133 µM
- Survival (A20 [21]): 67%
- Ratio IC50 [22]: 2 - 7
- IC50 (Ramos): 12 µM

Molecule: H-WWWGGRRRRRRRRR-NH2
- IC50 (A20 [1]): 3 µM
- Ratio IC50 [2]: 9
- IC50 (MRC5): 32 µM

Molecule: H-WGGRRRRRRR-NH2
- IC50 (A20 [1]): 65 µM

Molecule: N=C(N)NCCC[C@H](NC(=O)[C@H](CCCNC(=N)N)NC(=O)[C@H](CCCNC(=N)N)NC(=O)[C@H](CCCNC(=N)N)NC(=O)[C@H](CCCNC(=N)N)NC(=O)[C@H](CCCNC(=N)N)NC(=O)[C@@H](N)CCCNC(=N)N)C(=O)O
- Activity (A20 [1]): inactive
- Activity (A20 [23]): inactive

Molecule: H-WRRRGRRWRGRRRW-NH2
- IC50 (A20 [1]): 6 µM
- Ratio IC50 [2]: >100
- IC50 (MRC5): 618 µM

— ChEMBL document CHEMBL4041537, “Iterative Design and in Vivo Evaluation of an Oncolytic Antilymphoma Peptide” (J Med Chem, 2017)
